Measurements taken from ChEMBL document CHEMBL1133683, “beta-Turned dipeptoids as potent and selective CCK(1) receptor antagonists” (J Med Chem, 2000).

Assays:
[1] = biological target: T1, Gastrin/cholecystokinin type B receptor (Rattus norvegicus, UniProt P30553); assay: In vitro inhibition of [3H]propionyl-CCK-8 binding to rat cerebral cortex membranes at Cholecystokinin type B receptor.; format: cell membranes, Membrane
T1 sequence (P30553 whole entry): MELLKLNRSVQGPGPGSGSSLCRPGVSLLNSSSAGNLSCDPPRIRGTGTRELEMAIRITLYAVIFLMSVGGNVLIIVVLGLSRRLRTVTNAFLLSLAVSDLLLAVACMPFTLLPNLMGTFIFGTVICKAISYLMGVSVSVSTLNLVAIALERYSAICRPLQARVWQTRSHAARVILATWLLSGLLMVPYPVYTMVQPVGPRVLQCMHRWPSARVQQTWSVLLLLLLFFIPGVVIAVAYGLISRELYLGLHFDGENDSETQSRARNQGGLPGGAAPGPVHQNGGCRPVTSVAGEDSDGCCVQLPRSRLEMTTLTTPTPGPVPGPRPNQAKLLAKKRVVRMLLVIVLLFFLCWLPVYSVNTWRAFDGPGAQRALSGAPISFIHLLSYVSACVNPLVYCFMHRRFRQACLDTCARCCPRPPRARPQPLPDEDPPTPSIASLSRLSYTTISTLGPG
Method in brief: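 Rat cerebral cortex homogenized in 50 mM Tris-HCl pH 7.4 with 5 mM MgCl2 and spun twice (100000g, 35 min, 4 °C). Membranes (0.45 mg protein/tube) incubated with 1 nM [3H]pCCK-8 in the same buffer plus bacitracin 0.2 mg/mL, 60 min at 25 °C. Nonspecific binding defined with 1 μM CCK-8. Seven test concentrations in duplicate, at least three experiments, mean ± SEM.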

Rattus norvegicus = species: Rattus norvegicus; assay: Inhibition of CCK-8-stimulated amylase release from pancreatic acinar cells; format: functional, cell-based
Method in brief: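 Pancreatic acini prepared by collagenase digestion (70 U/mL, three 10-min incubations at 37 °C under O2). Acini incubated 30 min at 37 °C under pure O2 with agitation. Amylase release was stimulated by 0.1 nM CCK-8 and expressed as percent of acinar amylase released. Percent inhibition was calculated across increasing drug concentrations, and IC50 is given with a range.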

[2] = biological target: T2, Cholecystokinin receptor type A (Rattus norvegicus, UniProt P30551); assay: In vitro inhibition of [3H]propionyl-CCK-8 binding to rat pancreatic membranes at Cholecystokinin type A receptor.; format: cell membranes, Membrane
T2 sequence (P30551 whole entry): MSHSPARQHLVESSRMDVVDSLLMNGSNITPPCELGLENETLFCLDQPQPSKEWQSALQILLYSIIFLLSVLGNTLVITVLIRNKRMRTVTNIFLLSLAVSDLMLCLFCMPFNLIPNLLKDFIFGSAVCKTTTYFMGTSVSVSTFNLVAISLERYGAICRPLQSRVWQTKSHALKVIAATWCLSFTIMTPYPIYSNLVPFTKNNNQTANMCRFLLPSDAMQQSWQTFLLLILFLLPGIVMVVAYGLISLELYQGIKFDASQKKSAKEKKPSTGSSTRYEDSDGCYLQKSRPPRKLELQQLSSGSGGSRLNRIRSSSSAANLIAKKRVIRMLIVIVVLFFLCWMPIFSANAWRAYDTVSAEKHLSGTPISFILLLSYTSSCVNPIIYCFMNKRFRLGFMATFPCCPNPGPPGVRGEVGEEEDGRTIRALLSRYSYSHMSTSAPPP
Method in brief: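 Rat pancreas homogenized in Pipes-HCl pH 6.5 with 30 mM MgCl2 and spun twice (50000g, 10 min, 4 °C). Membranes (0.2 mg protein/tube) incubated with 0.5 nM [3H]pCCK-8 in the same buffer plus bacitracin and soybean trypsin inhibitor (0.2 mg/mL each), 120 min at 25 °C. Nonspecific binding defined with 1 μM CCK-8. Seven concentrations in duplicate, ≥3 experiments, mean ± SEM.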

Row | IC50 [1] [µM] | IC50 [2] [µM] | Compound | IC50 (Rattus norvegicus) [µM]
1 | 0.202 | 0.00173 | O=C(N[C@@H]1C[C@H]2c3[nH]c4ccccc4c3C[C@H](C(=O)N[C@@H](Cc3ccccc3)C(=O)O)N2C1=O)OCc1ccccc1 | 0.0012
2 | > 10 | 0.0475 | COC(=O)[C@H](Cc1ccccc1)NC(=O)[C@@H]1Cc2c([nH]c3ccccc23)[C@H]2C[C@H](NC(=O)OCc3ccccc3)C(=O)N21 | –
3 | > 10 | > 1 | COC(=O)[C@@H](Cc1ccccc1)NC(=O)[C@@H]1Cc2c([nH]c3ccccc23)[C@H]2C[C@H](NC(=O)OCc3ccccc3)C(=O)N21 | –
4 | > 10 | > 1 | COC(=O)C[C@H](Cc1ccccc1)NC(=O)[C@H]1Cc2c([nH]c3ccccc23)[C@@H]2C[C@@H](NC(=O)OCc3ccccc3)C(=O)N12 | –
5 | 5.63 | 0.45 | COC(=O)[C@H](Cc1ccccc1)NC(=O)[C@H]1Cc2c([nH]c3ccccc23)[C@@H]2C[C@@H](NC(=O)OCc3ccccc3)C(=O)N12 | –
6 | > 10 | 0.0047 | O=C(N[C@H]1C[C@@H]2c3[nH]c4ccccc4c3C[C@@H](C(=O)N[C@@H](Cc3ccccc3)C(=O)O)N2C1=O)OCc1ccccc1 | 0.006
7 | > 10 | 0.0546 | O=C(N[C@H]1C[C@@H]2c3[nH]c4ccccc4c3C[C@@H](C(=O)N[C@H](Cc3ccccc3)C(=O)O)N2C1=O)OCc1ccccc1 | –
8 | 2.7 | – | O=C(O)C[C@@H](Cc1ccccc1)NC(=O)[C@@H]1Cc2c([nH]c3ccccc23)[C@H]2C[C@H](NC(=O)OCc3ccccc3)C(=O)N21 | –
9 | – | – | CN1C(=O)[C@@H](NC(=O)c2cc3ccccc3[nH]2)N=C(c2ccccc2)c2ccccc21 [DEVAZEPIDE] | 0.0025
10 | > 10 | – | O=C(O)C[C@H](Cc1ccccc1)NC(=O)[C@@H]1Cc2c([nH]c3ccccc23)[C@H]2C[C@H](NC(=O)OCc3ccccc3)C(=O)N21 | –
11 | > 10 | > 1 | O=C(O)C[C@@H](Cc1ccccc1)NC(=O)[C@H]1Cc2c([nH]c3ccccc23)[C@@H]2C[C@@H](NC(=O)OCc3ccccc3)C(=O)N12 | –
12 | > 10 | > 1 | NC(=O)[C@H](Cc1ccccc1)NC(=O)[C@@H]1Cc2c([nH]c3ccccc23)[C@H]2C[C@H](NC(=O)OCc3ccccc3)C(=O)N21 | –
13 | > 10 | 0.0978 | O=C(O)C[C@H](Cc1ccccc1)NC(=O)[C@H]1Cc2c([nH]c3ccccc23)[C@@H]2C[C@@H](NC(=O)OCc3ccccc3)C(=O)N12 | –
14 | 4.91 | > 1 | COC(=O)C[C@@H](Cc1ccccc1)NC(=O)[C@H]1Cc2c([nH]c3ccccc23)[C@@H]2C[C@@H](NC(=O)OCc3ccccc3)C(=O)N12 | –
15 | > 10 | > 1 | NC(=O)[C@@H](Cc1ccccc1)NC(=O)[C@@H]1Cc2c([nH]c3ccccc23)[C@H]2C[C@H](NC(=O)OCc3ccccc3)C(=O)N21 | –
16 | 3.72 | > 1 | O=C(N[C@@H]1C[C@H]2c3[nH]c4ccccc4c3C[C@H](C(=O)N[C@H](Cc3ccccc3)C(=O)O)N2C1=O)OCc1ccccc1 | –
17 | > 10 | > 1 | COC(=O)[C@@H](Cc1ccccc1)NC(=O)[C@H]1Cc2c([nH]c3ccccc23)[C@@H]2C[C@@H](NC(=O)OCc3ccccc3)C(=O)N12 | –
